Experimental data published in ChEMBL document CHEMBL2203171, “The use of small molecule probes to study spatially separated stimulus-induced signaling pathways” (Bioorg Med Chem Lett, 2012).
The source made the active and inactive calls. No cut-off for these calls is given here.

What was measured:
Assay type in all cases: cell-based
[1] = target: T1, Toll-like receptor 3 (Mus musculus) (UniProt Q99MB1); assay: Inhibition of TRIF recruitment to TLR3 in C57BL/6 mouse BMDM cells assessed as inhibition of pI:pC-induced IkappaBalpha degradation up to 90 mins by Western blot analysis
T1 sequence (whole entry): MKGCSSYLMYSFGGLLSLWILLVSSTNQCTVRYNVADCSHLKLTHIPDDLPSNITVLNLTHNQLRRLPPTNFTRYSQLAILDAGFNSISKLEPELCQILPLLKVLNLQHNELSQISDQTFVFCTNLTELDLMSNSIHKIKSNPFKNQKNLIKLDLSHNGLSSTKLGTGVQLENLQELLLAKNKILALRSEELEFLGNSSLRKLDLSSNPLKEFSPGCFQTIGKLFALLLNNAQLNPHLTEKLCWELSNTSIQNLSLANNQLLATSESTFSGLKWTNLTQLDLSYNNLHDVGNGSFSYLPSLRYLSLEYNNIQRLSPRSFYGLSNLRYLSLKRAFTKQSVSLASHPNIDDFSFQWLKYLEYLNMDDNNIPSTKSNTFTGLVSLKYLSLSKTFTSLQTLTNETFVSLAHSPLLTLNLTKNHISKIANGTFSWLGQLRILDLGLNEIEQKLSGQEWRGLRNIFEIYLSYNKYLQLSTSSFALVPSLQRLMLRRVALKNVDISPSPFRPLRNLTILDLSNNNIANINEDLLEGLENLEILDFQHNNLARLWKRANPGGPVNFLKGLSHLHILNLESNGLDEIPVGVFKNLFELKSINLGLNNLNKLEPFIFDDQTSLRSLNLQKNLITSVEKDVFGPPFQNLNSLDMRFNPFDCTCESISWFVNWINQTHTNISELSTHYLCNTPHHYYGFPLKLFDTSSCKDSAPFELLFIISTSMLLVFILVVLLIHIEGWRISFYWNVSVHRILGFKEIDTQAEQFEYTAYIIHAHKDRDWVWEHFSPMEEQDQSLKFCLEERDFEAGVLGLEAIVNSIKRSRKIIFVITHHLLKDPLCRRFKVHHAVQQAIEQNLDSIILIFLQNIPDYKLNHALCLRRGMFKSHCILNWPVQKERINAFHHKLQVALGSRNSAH
Summary of the method: (§1)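 Bone marrow macrophages from C57BL/6 mice, grown in 70% growth medium (DMEM, 10% FBS) plus 30% L929-conditioned medium and given fresh medium 12-14 h before stimulation. Stimuli: IL-1 40 ng/ml, HKSA ~10^8 cfu/ml, pI:pC 50 μg/ml or CpG 10 μg/ml, ± compound at 10 μM (final) added from a 200x DMSO stock. IκBα and p38 profiled by immunoblot. Three independent experiments, quantitated and normalized.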

[2] = target: T2, Inhibitor of nuclear factor kappa-B kinase subunit beta (Mus musculus) (UniProt O88351); assay: Inhibition of IKKbeta in C57BL/6 mouse BMDM cells assessed as inhibition of TNFalpha-induced phosphorylation at 25 uM after 5 mins by Western blot analysis
T2 sequence (whole entry): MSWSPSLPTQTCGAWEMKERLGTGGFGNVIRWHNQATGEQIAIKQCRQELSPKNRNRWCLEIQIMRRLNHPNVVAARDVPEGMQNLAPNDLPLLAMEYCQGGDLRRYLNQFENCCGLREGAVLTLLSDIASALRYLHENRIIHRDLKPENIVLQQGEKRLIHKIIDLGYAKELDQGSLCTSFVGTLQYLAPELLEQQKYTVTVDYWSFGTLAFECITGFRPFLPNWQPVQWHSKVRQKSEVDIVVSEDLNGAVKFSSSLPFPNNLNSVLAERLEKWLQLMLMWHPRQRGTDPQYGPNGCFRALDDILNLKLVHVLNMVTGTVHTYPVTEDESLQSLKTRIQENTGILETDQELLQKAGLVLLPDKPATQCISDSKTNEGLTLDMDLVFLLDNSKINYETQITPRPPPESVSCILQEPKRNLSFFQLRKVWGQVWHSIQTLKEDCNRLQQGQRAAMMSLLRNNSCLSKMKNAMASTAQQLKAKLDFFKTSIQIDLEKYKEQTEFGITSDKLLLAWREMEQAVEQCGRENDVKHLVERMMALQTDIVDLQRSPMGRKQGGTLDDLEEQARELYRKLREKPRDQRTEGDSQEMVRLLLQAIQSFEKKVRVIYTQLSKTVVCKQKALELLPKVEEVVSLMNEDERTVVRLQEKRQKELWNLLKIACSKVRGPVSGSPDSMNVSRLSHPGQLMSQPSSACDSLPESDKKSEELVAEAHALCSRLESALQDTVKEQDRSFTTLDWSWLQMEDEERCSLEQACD
Summary of the method: (§2)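 C57BL/6 marrow-derived macrophages were cultured in 70% growth medium/30% L929-conditioned medium and refreshed 12-14 h before stimulation. Stimuli were TNF 40 ng/ml or LPS 100 ng/ml, ± compound at 25 μM from a 200x DMSO stock. Western blots tracked IKK, p38, IκBα and phospho-RelA. Results from three independent experiments were quantitated and normalized.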

[3] = target: T2, Inhibitor of nuclear factor kappa-B kinase subunit beta (Mus musculus); assay: Inhibition of IKKbeta in C57BL/6 mouse BMDM cells assessed as inhibition of LPS-induced IkappaBalpha phosphorylation at 50 uM up to 90 mins by Western blot analysis
[4] = target: T2, Inhibitor of nuclear factor kappa-B kinase subunit beta (Mus musculus); assay: Inhibition of IKKbeta in C57BL/6 mouse BMDM cells assessed as inhibition of TNFalpha-induced IkappaBalpha phosphorylation at 25 uM after 5 mins by Western blot analysis; summary of the method: as §2
[5] = target: T2, Inhibitor of nuclear factor kappa-B kinase subunit beta (Mus musculus); assay: Inhibition of IKKbeta in C57BL/6 mouse BMDM cells assessed as inhibition of TNFalpha-induced RelA phosphorylation at 25 uM after 5 mins by Western blot analysis; summary of the method: as §2
[6] = target: T1, Toll-like receptor 3 (Mus musculus); assay: Inhibition of TRIF recruitment to TLR3 in C57BL/6 mouse BMDM cells assessed as inhibition of pI:pC-induced IkappaBalpha phosphorylation up to 90 mins by Western blot analysis; summary of the method: as §1

Row | Compound | inhibition [1] | inhibition [2] | inhibition of IkappaBalpha phosphorylation (active/not active) [3] | inhibition [4] | inhibition [5] | inhibition [6]
1 | O=C(CCCCCN1C(=O)C=CC1=O)Oc1ccc2cc(C(C(=O)NCc3ccccc3)N(C(=O)Cc3ccc4c(c3)OCO4)C3CC3)ccc2c1 (stereo not drawn) | Active | inactive | Active | inactive | inactive | Active
2 | O=C(CCCCCCCC(=O)ON1C(=O)CCC1=O)Oc1ccc2cc(C(C(=O)NCc3ccccc3)N(C(=O)Cc3ccc4c(c3)OCO4)C3CC3)ccc2c1 (stereo not drawn) | Active | inactive | Active | inactive | inactive | Active
3 | O=C(CCCCCN1C(=O)CCC1=O)Oc1ccc2cc(C(C(=O)NCc3ccccc3)N(C(=O)Cc3ccc4c(c3)OCO4)C3CC3)ccc2c1 (stereo not drawn) | Active | inactive | inactive | inactive | inactive | Active
